Assay results published in ChEMBL document CHEMBL4834429, “Discovery of Nanomolar Melanocortin-3 Receptor (MC3R)-Selective Small Molecule Pyrrolidine Bis-Cyclic Guanidine Agonist Compounds Via a High-Throughput "Unbiased" Screening Campaign” (J Med Chem, 2021).

Assays:
Type in all cases: functional, cell-based
[1] = molecular target: Melanocortin receptor 4 (Mus musculus) (UniProt P56450); assay: Agonist activity at mouse melanocortin receptor 4 expressed in HEK293 cells assessed as stimulation of intracellular cAMP accumulation at 10 uM incubated for 24 hrs by beta-galactosidase reporter gene assay relative to control; details: filed as agonist
How it was run: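 After lysis, ONPG hydrolysis was read at 405 nm and normalized to Bradford protein and maximal NDP-MSH response. Duplicates, ≥3 independent experiments; 100 μM dropped from fits where toxic.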

[2] = molecular target: Melanocyte-stimulating hormone receptor (Mus musculus, UniProt Q01727); assay: Antagonist activity at mouse melanocortin receptor 1 expressed in HEK293 cells assessed as inhibition of NDP-MSH-induced intracellular cAMP accumulation incubated for 24 hrs by beta-galactosidase reporter gene assay
Melanocortin receptor 3 = Melanocortin receptor 3 (Mus musculus, UniProt P33033); assay: Antagonist activity at mouse melanocortin receptor 3 expressed in HEK293 cells assessed as inhibition of NDP-MSH-induced intracellular cAMP accumulation incubated for 24 hrs by beta-galactosidase reporter gene assay
Melanocortin receptor 5 = Melanocortin receptor 5 (Mus musculus, UniProt P41149); assay: Agonist activity at mouse melanocortin receptor 5 expressed in HEK293 cells assessed as stimulation of intracellular cAMP accumulation incubated for 24 hrs by beta-galactosidase reporter gene assay
Melanocortin receptor 5, sequence (P41149 whole entry): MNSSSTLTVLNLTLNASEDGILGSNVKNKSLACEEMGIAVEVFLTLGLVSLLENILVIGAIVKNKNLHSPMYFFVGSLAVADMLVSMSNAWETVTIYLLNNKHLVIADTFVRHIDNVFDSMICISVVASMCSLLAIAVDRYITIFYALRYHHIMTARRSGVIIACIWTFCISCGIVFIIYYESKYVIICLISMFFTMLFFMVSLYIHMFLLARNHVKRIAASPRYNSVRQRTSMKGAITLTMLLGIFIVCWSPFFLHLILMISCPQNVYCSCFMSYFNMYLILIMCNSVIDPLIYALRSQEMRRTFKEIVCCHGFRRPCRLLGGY

Melanocyte-stimulating hormone receptor, sequence (Q01727 whole entry): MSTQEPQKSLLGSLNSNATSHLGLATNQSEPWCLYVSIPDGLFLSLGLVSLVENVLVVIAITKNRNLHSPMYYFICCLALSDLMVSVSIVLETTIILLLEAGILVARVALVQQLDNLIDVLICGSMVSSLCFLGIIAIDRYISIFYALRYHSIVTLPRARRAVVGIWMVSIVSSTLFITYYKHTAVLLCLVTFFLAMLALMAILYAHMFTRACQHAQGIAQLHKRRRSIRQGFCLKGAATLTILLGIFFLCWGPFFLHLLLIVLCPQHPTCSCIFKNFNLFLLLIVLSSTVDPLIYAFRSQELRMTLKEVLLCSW
Melanocortin receptor 3, sequence (P33033 whole entry): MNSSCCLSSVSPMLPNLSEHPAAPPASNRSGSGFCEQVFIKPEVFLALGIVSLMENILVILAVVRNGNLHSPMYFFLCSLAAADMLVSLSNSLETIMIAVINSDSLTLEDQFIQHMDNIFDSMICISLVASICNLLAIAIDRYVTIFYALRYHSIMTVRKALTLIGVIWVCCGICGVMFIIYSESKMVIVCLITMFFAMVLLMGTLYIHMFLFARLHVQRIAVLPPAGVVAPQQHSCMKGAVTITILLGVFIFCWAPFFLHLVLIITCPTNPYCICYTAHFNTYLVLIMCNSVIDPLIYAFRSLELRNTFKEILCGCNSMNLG
Melanocortin receptor 4 (Mus musculus), sequence (P56450 whole entry): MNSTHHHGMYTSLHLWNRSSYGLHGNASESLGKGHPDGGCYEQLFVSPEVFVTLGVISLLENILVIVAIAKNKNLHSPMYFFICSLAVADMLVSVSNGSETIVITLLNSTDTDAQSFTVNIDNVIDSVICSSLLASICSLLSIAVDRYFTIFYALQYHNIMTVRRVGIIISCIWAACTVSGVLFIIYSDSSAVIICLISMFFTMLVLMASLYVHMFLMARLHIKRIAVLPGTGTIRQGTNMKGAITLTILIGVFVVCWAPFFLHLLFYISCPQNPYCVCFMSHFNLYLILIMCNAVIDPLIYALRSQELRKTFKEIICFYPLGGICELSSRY

Emax [1]: 51% | EC50 [2]: > 100 µM | EC50 (Melanocortin receptor 3): > 100 µM | EC50 (Melanocortin receptor 5): 2.18 µM
SMILES: CCC[C@@H]1CN([C@H](Cc2ccccc2)CN2CCC[C@H]2CN2C(=N)NC[C@H]2CC(C)C)C(=N)N1CCCC(C)C
